The source made the active and inactive calls. The calls are words filed in the database; no cut-off is given here.
Experiments:
Bacillus subtilis [1] = assay: Phototoxicity against Bacillus subtilis after 3 hrs irradiated with UV light by disk diffusion method; type: functional
In short: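 B. subtilis broth culture on nutrient agar (0.3% beef extract, 0.5% peptone, 0.1% K2HPO4, 1.5% agar). Plates held in the dark at 37 °C for 3 h so compounds diffuse through the agar. Uncovered dishes then exposed to 365 nm UV for 20 min and reincubated in the dark at 37 °C overnight. Photosensitizing activity read as inhibition zones.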

Bacillus subtilis [2] = assay: Antimicrobial activity against Bacillus subtilis incubated in dark for 3 hrs by disk diffusion method; type: functional
In short: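 Nutrient agar (0.3% beef extract, 0.5% peptone, 0.1% dipotassium hydrogen phosphate, 1.5% agar) seeded with B. subtilis broth culture. Duplicate control plate kept unirradiated at 37 °C overnight in the incubator. Read-out is the size of the inhibition zones.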

Nucleic Acid = assay: Binding affinity to DNA; type: nucleic-acid assay

Row | Activity (Nucleic Acid) | Compound | inhibition zone (IZ) (Bacillus subtilis [1]) [mm] | inhibition zone (IZ) (Bacillus subtilis [2]) [mm]
1 | – | COc1c2occc2cc2ccc(=O)oc12 [METHOXSALEN] | 12 | –
2 | Active | O=c1cc(-c2ccccc2)c2ccc3oc4ccccc4c3c2o1 | 14 | 13
3 | Active | O=c1cc(-c2ccccc2)c2cc3c(cc2o1)oc1ccccc13 | 13 | 10
4 | – | O=c1cc(-c2ccccc2)c2cc3c4c(oc3cc2o1)CCCC4 | 7 | 9
5 | – | O=c1cc(-c2ccccc2)c2ccc3oc4c(c3c2o1)CCCC4 | 5 | –
6 | Active | Cc1cc(=O)oc2cc3c(cc12)oc1ccccc13 | 16 | 12
7 | Active | Cc1cc(=O)oc2ccc3oc4ccccc4c3c12 | 14 | 11

Source: ChEMBL document CHEMBL1152862, “Tetrahydrobenzo- and benzofurobenzopyrones as a new class of potential photoreagents toward DNA” (2009)
